Experimental data taken from paper PMC9134258 (ACS Omega, 2022).

Key:
[1] = target: recombinant ALK kinase domain (aa 1073–1410) (Homo sapiens, UniProt Q9UM73); assay: ELISA-based in vitro kinase assay, recombinant ALK; assay type: biochemical; settings: 300 μM ATP
In short: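 Purified recombinant ALK kinase domain (aa 1073–1410), wild type or L1196M, was incubated with test compound and Mg++-ATP, then loaded onto peptide substrate-coated wells. Reaction ran at 30 °C for 20 min. After washing, phosphopeptide was quantified with anti-phosphotyrosine antibody PY20. IC50 came from nonlinear regression of normalized data. Inhibition mode was assessed from dose–response curves at increasing ATP concentrations.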

[2] = test system: Ba/F3 NPM/ALK cells; assay: Ba/F3 NPM/ALK cell proliferation; assay type: cell-based; settings: read-out: IC50 Ba/F3 NPM/ALK
In short: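 Ba/F3 cells stably expressing NPM/ALK variants were made by electroporation, selected with G418 (1 mg/mL), then selected again by IL3 withdrawal. Proliferation was measured by [3H]-thymidine incorporation across a dose range of test compound. IC50 was obtained by nonlinear regression of normalized data.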

[3] = test system: Ba/F3-parental cells; assay: Parental IL3-dependent Ba/F3 cell proliferation; assay type: cell-based; settings: Mus musculus, BaF3, read-out: IC50 Ba/F3-parental
In short: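 Cell growth was read by [3H]-thymidine incorporation across a dose range of test compound. IC50 values come from nonlinear regression curve fitting of normalized data.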

Sequence of recombinant ALK kinase domain (aa 1073–1410) (Q9UM73 1073-1410): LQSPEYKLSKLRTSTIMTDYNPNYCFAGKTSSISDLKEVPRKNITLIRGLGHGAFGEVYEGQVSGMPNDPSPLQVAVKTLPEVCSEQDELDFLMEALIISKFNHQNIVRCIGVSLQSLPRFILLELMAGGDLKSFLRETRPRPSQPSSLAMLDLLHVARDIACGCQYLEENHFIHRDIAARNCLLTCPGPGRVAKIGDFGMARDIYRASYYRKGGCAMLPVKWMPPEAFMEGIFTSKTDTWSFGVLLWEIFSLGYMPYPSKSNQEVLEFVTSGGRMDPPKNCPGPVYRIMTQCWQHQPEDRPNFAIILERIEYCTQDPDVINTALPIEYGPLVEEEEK

CCCC#Cc1ccc2c(n1)[nH]c1ccccc12 [Compound 34]
IC50 ALK ([1]; Table 2, 2,6-substituted compounds): inactive

Clc1cnc2[nH]c3ccc(-c4ccc(N5CCOCC5)cn4)cc3c2c1 [Compound 67]
IC50 ALK ([1]; Table 3, 3-chloro-6-substituted compounds): inactive

COc1ccc(-c2ccc3[nH]c4ncc(C=Cc5ccccc5)cc4c3c2)cc1 [Compound 102]
IC50 [2]: 2.8 µM | IC50 [3]: > 10 µM
